Laboratory results: ChEMBL document CHEMBL1134480, “Antiplasmodial activity and cytotoxicity of bis-, tris-, and tetraquinolines with linear or cyclic amino linkers” (J Med Chem, 2001)

What was measured:
[1] = system: Plasmodium falciparum; assay: (§1) In vitro growth inhibition of Plasmodium falciparum F32; type: functional, organism-based
Method in brief: (§2)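 Asynchronous P. falciparum cultures in human erythrocytes (0.5% parasitemia, 1% final hematocrit) exposed to serially diluted drug for 24 h at 37 °C, then pulsed with 0.5 µCi [³H]hypoxanthine per well. Inhibition from incorporated radioactivity versus drug-free control on the same plate; IC50 from concentration-response curve; mean ± SD of three independent experiments. DMSO ≤0.1% final.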

[2] = system: MRC5; assay: Cytotoxicity against MRC-5 cells at concentration 0.5 uM; type: functional; details: Homo sapiens
Method in brief: (§3)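 MRC-5 human embryonic lung diploid cells were seeded at 5000 per well. After 24 h the cells were washed and exposed to 2-fold drug dilutions in RPMI + 5% FCS, with final DMSO below 0.5%. Incubation was 7 days at 37 °C in 5% CO2. Viability was read by MTT absorbance at 540 nm.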

[3] = In vitro cytotoxic activity against mouse peritoneal macrophages at a concentration 8 uM; Toxic; type: toxicity
[4] = system: Plasmodium falciparum; assay: In vitro growth inhibition of Plasmodium falciparum D6; type: functional, organism-based; method in brief: as §2
[5] = species: Mus musculus; assay: In vitro cytotoxic activity against mouse peritoneal macrophages at a concentration 2 uM; Non-toxic; type: functional
[6] = system: MRC5; assay: Cytotoxicity against MRC-5 cells at concentration 32 uM; type: functional; details: Homo sapiens; method in brief: as §3
[7] = system: MRC5; assay: Cytotoxicity against MRC-5 cells at concentration 8 uM; type: functional; details: Homo sapiens; method in brief: as §3
[8] = system: MRC5; assay: Cytotoxicity against MRC-5 cells at concentration 1 uM; type: functional; details: Homo sapiens; method in brief: as §3
[9] = system: Plasmodium falciparum; assay: In vitro growth inhibition of Plasmodium falciparum FcB1R; type: functional, organism-based
Method in brief: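 Asynchronous P. falciparum cultures were grown in human erythrocytes at 0.5% parasitemia and 1% hematocrit. They were exposed to serial drug dilutions, with DMSO ≤0.1%, for 24 h at 37 °C before adding 0.5 µCi [3H]hypoxanthine per well. Inhibition was measured as incorporated radioactivity versus drug-free controls on the same plate. IC50 came from concentration–response curves, reported as mean ± SD of three independent experiments; FcB1R used several experiments.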

[10] = system: Plasmodium falciparum; assay: (§4) In vitro growth inhibition of Plasmodium falciparum W2; type: functional, organism-based; method in brief: as §2
[11] = In vitro cytotoxic activity against mouse peritoneal macrophages at a concentration 32 uM; Toxic; type: toxicity
[12] = In vitro cytotoxicity against mouse peritoneal macrophages at concentration 32 uM; Toxic; type: toxicity
[13] = In vitro cytotoxicity against mouse peritoneal macrophages at concentration 8 uM; Toxic; type: toxicity
[14] = species: Mus musculus; assay: In vitro cytotoxic activity against mouse peritoneal macrophages at a concentration 8 uM; Non-toxic; type: functional
[15] = In vitro cytotoxic activity against mouse peritoneal macrophages at concentration 32 uM; Toxic; type: toxicity
[16] = system: Plasmodium falciparum; assay: as §4; type: functional, organism-based; remark: listed apart in the source
[17] = Inhibition of haem polymerization
Method in brief: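 Insoluble FcB1R trophozoite material (~4 × 10^7 parasites) was mixed with 0.3 mM bovine haematin in 60 mM sodium acetate, pH 5, plus drug at varied concentrations and 1% DMSO, then incubated 4 h at 37 °C. The washed pellet was treated with SDS, and polymerized haem was dissolved in NaOH and read at 404 nm. Values were corrected for endogenous haemozoin to give IC50. Data are the mean of two independent experiments, each run in duplicate.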

[18] = system: Plasmodium falciparum; assay: as §1; type: functional, organism-based; remark: listed apart in the source

Question: What does the source list for O=C(CCN1CCCCC1)N1CCN(c2ccnc3cc(Cl)ccc23)CCN(c2ccnc3cc(Cl)ccc23)CC1?
Answer: IC50 [1]: 16.1 nM; cytotoxicity at 0.5 µM [2]: 0%; Cytotoxicity [3]: Toxic; IC50 [4]: 18.9 nM; Cytotoxicity [5]: Not toxic; cytotoxicity at 32 µM [6]: 91%; cytotoxicity at 8 µM [7]: 87%; cytotoxicity at 1 µM [8]: 0%; IC50 [9]: 38.6 nM; IC50 [10]: 50.2 nM; Cytotoxicity [11]: Toxic

Question: Which cytotoxicity at 0.5 µM [2] does the source give for Clc1ccc2c(NCCCCNCCCNc3ccnc4cc(Cl)ccc34)ccnc2c1 here?
Answer: The cytotoxicity at 0.5 µM was 0%.

Question: And the Cytotoxicity [5]?
Answer: Its Cytotoxicity is “Not toxic”.

Question: And the cytotoxicity at 32 µM [6]?
Answer: Its cytotoxicity at 32 µM is 100%.

Question: What about the cytotoxicity at 8 µM [7] of the same compound?
Answer: Its cytotoxicity at 8 µM is 100%.

Question: And the Cytotoxicity [12]?
Answer: Its Cytotoxicity is “Toxic”.

Question: And the cytotoxicity at 1 µM [8]?
Answer: The cytotoxicity at 1 µM was 0%.

Question: And the IC50 [9]?
Answer: Its IC50 is 57 nM.

Question: And the Cytotoxicity [13]?
Answer: Its Cytotoxicity is “Toxic”.

Question: With Clc1ccc2c(N3CCCNCCN(c4ccnc5cc(Cl)ccc45)CCCNCC3)ccnc2c1 as the compound, how does the cytotoxicity at 0.5 µM [2] read?
Answer: The cytotoxicity at 0.5 µM was 0%.

Question: And the Cytotoxicity [5]?
Answer: The Cytotoxicity was “Not toxic”.

Question: What about the cytotoxicity at 32 µM [6] of the same compound?
Answer: Its cytotoxicity at 32 µM is 98%.

Question: What about the cytotoxicity at 8 µM [7] of the same compound?
Answer: Its cytotoxicity at 8 µM is 0%.

Question: What about the cytotoxicity at 1 µM [8] of the same compound?
Answer: The cytotoxicity at 1 µM was 0%.

Question: And the Cytotoxicity [14]?
Answer: The Cytotoxicity was “Not toxic”.

Question: What about the IC50 [9] of the same compound?
Answer: The IC50 was greater than 1000 nM.

Question: And the Cytotoxicity [15]?
Answer: Its Cytotoxicity is “Toxic”.

Question: Which cytotoxicity at 0.5 µM [2] does the source give for Clc1ccc2c(N3CCNCCN(c4ccnc5cc(Cl)ccc45)CC3)ccnc2c1 here?
Answer: Its cytotoxicity at 0.5 µM is 0%.

Question: And the IC50 [4]?
Answer: Its IC50 is 74.5 nM.

Question: And the Cytotoxicity [5]?
Answer: Its Cytotoxicity is “Not toxic”.

Question: And the cytotoxicity at 32 µM [6]?
Answer: Its cytotoxicity at 32 µM is 0%.

Question: What about the cytotoxicity at 8 µM [7] of the same compound?
Answer: The cytotoxicity at 8 µM was 0%.

Question: And the cytotoxicity at 1 µM [8]?
Answer: Its cytotoxicity at 1 µM is 0%.

Question: What about the Cytotoxicity [14] of the same compound?
Answer: The Cytotoxicity was “Not toxic”.

Question: What about the IC50 [16] of the same compound?
Answer: Its IC50 is 170 nM.

Question: And the IC50 [17]?
Answer: Its IC50 is 170000 nM.

Question: What about the IC50 [18] of the same compound?
Answer: The IC50 was 64.6 nM.
